Data: ChEMBL document CHEMBL1140697, “Synthesis and evaluation in monkey of two sensitive 11C-labeled aryloxyanilide ligands for imaging brain peripheral benzodiazepine receptors in vivo” (J Med Chem, 2008)
pKi: −log10 of the molar value.

Experiments:
Translocator protein [1] = target: Translocator protein (Rattus norvegicus, UniProt P16257); assay: Binding affinity to PBR in Sprague-Dawley rat mitochondrial tissue
[2] = Binding affinity to PBR in rhesus monkey mitochondrial tissue; set-up: species or system Macaca mulatta
Method in brief: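 Mitochondrial fractions (rat, rhesus monkey or human) were incubated with [³H]PK 11195 (0.38 nM final) and eight test-ligand concentrations for 2 h at 4 °C. Samples were filtered on PEI-presoaked GF/B filters, washed with ice-cold buffer and counted. Nonspecific binding was taken at the top inhibitor level (0.1–0.3 µM). Triplicate curves were run in two independent experiments. IC₅₀ was converted to K_i by Cheng–Prusoff, using K_D from homologous PK 11195 displacement.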

Translocator protein [3] = target: Translocator protein (Homo sapiens, UniProt P30536); assay: Binding affinity to PBR in human mitochondrial tissue
[4] = Lipophilicity, log D of the compound; assay type: physicochemical; conditions: octanol/water
Method in brief: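 The ¹¹C-ligand (~300 µCi) in saline with 5% ethanol was mixed with sodium phosphate buffer (0.15 M, pH 7.4). Six 1 mL aliquots were each vortexed 1 min with buffer-pre-equilibrated n-octanol, centrifuged 1 min, and 200 µL of each phase was γ-counted. Aqueous counts were corrected by radio-HPLC for the unchanged fraction. LogD = log(cpm octanol/corrected cpm aqueous); mean ± SD of six determinations.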

[5] = Biodistribution in rhesus monkey plasma free fraction of blood; assay type: ADME, organism-based, Macaca mulatta
Plasma [6] = assay: Drug level in rhesus monkey plasma; assay type: ADME, cell-free, Macaca mulatta
[7] = target: Kappa-type opioid receptor (Homo sapiens, UniProt P41145); assay: Binding affinity to kappa opioid receptor
[8] = target: GABA A receptor alpha-2/beta-2/gamma-2 (Homo sapiens, UniProt P18507+P47869+P47870); assay: Binding affinity to GABA alpha-2-beta-2-gamma-2 receptor; assay type: protein-complex assay
Method in brief: (§1)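 K_i values at central benzodiazepine (GABA_A) receptor subtypes were determined in radioligand binding assays within the NIMH PDSP screen.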

[9] = target: GABA A receptor alpha-1/beta-1/gamma-2 (Homo sapiens, UniProt P14867+P18505+P18507); assay: Binding affinity to GABA alpha-1-beta-1-gamma-2 receptor; assay type: protein-complex assay; method in brief: as §1
[10] = target: GABA A receptor alpha-5/beta-3/gamma-2 (Rattus norvegicus, UniProt P18508+P19969+P63079); assay: Binding affinity to GABA alpha-5-beta-2-gamma-2 receptor; assay type: protein-complex assay, Homo sapiens; method in brief: as §1
[11] = target: GABA A receptor alpha-6/beta-2/gamma-2 (Homo sapiens, UniProt P18507+P47870+Q16445); assay: Binding affinity to GABA alpha-6-beta-2-gamma-2 receptor; assay type: protein-complex assay; method in brief: as §1
[12] = Stability in monkey whole blood >30 mins; assay type: ADME, tissue-based, Macaca mulatta; conditions: rhesus monkey, read-out: Stability
Method in brief: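 The radioligand was incubated with monkey blood for >30 min. Radioactivity extracted from the plasma was analysed by radio-HPLC to give the percentage of unchanged radioligand, reported as mean ± SD.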

[13] = Stability in Sprague-Dawley rat brain after 2 hrs; assay type: ADME, tissue-based; conditions: read-out: Stability
Method in brief: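 The radioligand was incubated with rat brain homogenate in saline for 2 h at 37 °C. The percentage of unchanged radioligand was then determined by radio-HPLC.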

[14] = Stability in sodium phosphate buffer at pH 7.4 after 2.5 hrs; assay type: physicochemical; conditions: read-out: Stability
Method in brief: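 Radioligand stored in 0.15 M sodium phosphate buffer, pH 7.4, for 2.5 h; radiochemical stability measured by radio-HPLC as percent of radioactivity remaining as unchanged radioligand; n = 4.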

Plasma [15] = assay: Drug level in rhesus monkey plasma assessed as cell distribution; assay type: ADME, cell-free, Macaca mulatta
Plasma [16] = assay: Biodistribution in rat plasma at 0.472 mCi, iv after 30 mins; assay type: ADME, organism-based; conditions: in vivo, 0.5 h
Method in brief: (§2)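 Rats received the ¹¹C-radioligand iv with varying carrier mass (µg/kg) and were sampled 30 min later. Plasma and brain homogenate were extracted into acetonitrile and analysed by reverse-phase radio-HPLC (C18; MeOH/H₂O/Et₃N, 1.5 mL/min), reporting % radioactivity as unchanged radioligand. Extraction recovery was recorded. Replicate HPLC analyses were run on one sample per rat.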

Plasma [17] = assay: Biodistribution in rat plasma at 2.34 mCi, iv after 30 mins; assay type: ADME, organism-based; conditions: in vivo, 0.5 h; method in brief: as §2
Rattus norvegicus = assay: Biodistribution in rat urine at 2.34 mCi, iv after 30 mins; assay type: ADME, organism-based; conditions: in vivo, 0.5 h
Brain = assay: Biodistribution in rat brain at 0.472 mCi, iv after 30 mins; assay type: ADME, organism-based; conditions: in vivo, 0.5 h

Sequence of Translocator protein (Homo sapiens, UniProt P30536) (P30536 whole entry): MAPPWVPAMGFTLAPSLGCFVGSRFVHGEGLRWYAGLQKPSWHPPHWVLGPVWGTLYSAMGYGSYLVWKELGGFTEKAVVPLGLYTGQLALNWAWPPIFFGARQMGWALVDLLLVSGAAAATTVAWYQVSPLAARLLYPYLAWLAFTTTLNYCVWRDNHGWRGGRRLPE
Sequence of Translocator protein (Rattus norvegicus, UniProt P16257) (P16257 whole entry, looked up): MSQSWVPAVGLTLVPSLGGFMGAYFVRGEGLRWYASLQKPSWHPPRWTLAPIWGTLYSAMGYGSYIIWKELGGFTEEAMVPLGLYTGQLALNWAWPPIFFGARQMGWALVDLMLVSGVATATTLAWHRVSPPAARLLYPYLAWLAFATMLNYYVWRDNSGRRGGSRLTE
Sequence of GABA A receptor alpha-5/beta-3/gamma-2 (P18508 whole entry): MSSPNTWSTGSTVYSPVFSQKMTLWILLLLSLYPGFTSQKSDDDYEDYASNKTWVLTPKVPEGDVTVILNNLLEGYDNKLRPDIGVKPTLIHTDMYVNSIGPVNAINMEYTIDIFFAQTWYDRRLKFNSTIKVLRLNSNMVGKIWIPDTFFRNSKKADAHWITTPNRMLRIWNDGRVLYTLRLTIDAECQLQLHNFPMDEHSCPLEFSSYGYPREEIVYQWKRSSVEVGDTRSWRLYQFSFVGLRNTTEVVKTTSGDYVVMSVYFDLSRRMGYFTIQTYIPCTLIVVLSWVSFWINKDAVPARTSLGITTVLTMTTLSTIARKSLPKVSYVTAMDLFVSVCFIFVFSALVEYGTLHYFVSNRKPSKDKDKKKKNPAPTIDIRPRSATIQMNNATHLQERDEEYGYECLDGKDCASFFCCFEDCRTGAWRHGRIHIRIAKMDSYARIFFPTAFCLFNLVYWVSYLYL
Sequence of GABA A receptor alpha-5/beta-3/gamma-2 (P19969 whole entry): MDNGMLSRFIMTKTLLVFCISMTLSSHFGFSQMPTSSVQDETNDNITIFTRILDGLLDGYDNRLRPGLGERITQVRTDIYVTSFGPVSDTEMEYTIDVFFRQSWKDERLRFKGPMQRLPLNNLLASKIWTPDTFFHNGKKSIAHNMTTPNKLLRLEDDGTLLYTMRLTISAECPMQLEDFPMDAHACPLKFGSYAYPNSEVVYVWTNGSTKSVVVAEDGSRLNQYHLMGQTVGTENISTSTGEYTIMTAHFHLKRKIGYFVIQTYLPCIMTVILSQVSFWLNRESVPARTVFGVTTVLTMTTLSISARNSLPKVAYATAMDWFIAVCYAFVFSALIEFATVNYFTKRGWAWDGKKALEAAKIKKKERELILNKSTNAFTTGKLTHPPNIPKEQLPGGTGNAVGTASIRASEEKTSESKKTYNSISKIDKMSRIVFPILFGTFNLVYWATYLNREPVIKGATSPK
Sequence of GABA A receptor alpha-5/beta-3/gamma-2 (P63079 whole entry): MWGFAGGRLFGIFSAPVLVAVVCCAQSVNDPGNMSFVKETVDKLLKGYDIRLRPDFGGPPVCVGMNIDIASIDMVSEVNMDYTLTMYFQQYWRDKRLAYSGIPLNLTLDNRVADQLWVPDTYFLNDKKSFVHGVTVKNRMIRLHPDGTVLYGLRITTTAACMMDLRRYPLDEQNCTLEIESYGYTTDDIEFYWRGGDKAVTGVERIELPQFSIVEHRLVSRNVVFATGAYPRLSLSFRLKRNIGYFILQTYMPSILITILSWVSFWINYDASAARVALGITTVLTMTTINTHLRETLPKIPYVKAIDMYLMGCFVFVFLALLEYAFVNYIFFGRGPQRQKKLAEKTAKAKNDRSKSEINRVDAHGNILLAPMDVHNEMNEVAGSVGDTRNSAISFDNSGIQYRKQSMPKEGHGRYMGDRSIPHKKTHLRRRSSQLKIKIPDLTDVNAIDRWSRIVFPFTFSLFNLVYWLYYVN
Sequence of GABA A receptor alpha-1/beta-1/gamma-2 (P14867 whole entry): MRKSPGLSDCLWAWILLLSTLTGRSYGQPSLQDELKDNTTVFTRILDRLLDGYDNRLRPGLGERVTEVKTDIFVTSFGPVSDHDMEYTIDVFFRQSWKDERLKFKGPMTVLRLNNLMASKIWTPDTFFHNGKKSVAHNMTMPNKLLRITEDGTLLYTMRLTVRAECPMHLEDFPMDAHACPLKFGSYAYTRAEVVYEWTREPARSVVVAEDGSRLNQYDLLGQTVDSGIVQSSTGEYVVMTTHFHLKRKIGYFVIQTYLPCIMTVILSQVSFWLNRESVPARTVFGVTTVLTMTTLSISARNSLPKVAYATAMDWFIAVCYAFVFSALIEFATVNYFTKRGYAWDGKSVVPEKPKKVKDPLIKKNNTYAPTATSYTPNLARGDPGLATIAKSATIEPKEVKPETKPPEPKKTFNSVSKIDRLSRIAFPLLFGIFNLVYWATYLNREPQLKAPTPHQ
Sequence of GABA A receptor alpha-1/beta-1/gamma-2 (P18507 whole entry): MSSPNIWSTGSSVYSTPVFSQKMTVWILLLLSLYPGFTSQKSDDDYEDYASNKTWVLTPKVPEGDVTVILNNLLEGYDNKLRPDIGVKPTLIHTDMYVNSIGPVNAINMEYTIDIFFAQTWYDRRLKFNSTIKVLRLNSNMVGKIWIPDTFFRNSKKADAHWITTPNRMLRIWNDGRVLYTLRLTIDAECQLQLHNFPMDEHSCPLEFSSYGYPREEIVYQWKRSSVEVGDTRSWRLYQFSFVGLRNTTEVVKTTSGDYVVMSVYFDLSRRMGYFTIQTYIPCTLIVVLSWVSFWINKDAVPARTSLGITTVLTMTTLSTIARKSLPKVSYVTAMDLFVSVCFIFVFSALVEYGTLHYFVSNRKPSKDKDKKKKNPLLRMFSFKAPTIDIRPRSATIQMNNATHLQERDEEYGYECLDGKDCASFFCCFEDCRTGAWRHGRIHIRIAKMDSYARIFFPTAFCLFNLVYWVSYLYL
Sequence of GABA A receptor alpha-1/beta-1/gamma-2 (P18505 whole entry): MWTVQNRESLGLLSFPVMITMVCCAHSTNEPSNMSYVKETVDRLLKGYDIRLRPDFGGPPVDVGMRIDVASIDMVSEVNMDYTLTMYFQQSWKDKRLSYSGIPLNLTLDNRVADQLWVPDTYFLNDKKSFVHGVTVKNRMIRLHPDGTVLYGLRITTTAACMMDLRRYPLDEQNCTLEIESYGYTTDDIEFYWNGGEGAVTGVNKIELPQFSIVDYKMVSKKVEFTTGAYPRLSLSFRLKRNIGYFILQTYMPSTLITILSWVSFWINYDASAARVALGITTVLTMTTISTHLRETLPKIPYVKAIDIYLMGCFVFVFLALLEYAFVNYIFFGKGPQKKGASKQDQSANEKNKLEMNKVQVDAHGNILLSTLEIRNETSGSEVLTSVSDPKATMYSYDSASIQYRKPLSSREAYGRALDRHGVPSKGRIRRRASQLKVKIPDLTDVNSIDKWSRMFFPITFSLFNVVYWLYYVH
Sequence of Kappa-type opioid receptor (P41145 whole entry): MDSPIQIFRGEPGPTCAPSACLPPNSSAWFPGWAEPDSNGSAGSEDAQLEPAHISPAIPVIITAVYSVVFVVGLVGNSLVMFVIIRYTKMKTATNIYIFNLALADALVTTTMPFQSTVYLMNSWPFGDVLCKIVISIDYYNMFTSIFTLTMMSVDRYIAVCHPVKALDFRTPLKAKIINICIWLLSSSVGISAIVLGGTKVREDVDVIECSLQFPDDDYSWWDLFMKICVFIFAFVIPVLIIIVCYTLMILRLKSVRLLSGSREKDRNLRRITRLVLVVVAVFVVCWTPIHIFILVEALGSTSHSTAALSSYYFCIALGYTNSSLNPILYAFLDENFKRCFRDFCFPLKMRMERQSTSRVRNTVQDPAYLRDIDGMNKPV
Sequence of GABA A receptor alpha-2/beta-2/gamma-2 (P47870 whole entry): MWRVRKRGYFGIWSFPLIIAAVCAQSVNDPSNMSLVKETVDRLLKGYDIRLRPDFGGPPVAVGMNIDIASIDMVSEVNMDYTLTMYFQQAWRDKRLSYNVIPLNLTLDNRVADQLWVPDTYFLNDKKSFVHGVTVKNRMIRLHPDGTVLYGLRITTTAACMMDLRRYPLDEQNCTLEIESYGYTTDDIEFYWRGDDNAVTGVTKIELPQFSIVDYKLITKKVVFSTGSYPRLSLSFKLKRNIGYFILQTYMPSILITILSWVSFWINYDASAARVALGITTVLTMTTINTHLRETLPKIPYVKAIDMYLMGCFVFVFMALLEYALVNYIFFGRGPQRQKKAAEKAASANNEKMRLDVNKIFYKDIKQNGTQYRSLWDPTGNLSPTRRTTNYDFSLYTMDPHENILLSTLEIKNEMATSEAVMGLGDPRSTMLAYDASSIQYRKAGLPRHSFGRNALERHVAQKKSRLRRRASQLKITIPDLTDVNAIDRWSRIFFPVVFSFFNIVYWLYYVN
Sequence of GABA A receptor alpha-2/beta-2/gamma-2 (P18507 whole entry): as the sequence (P18507 whole entry) above
Sequence of GABA A receptor alpha-2/beta-2/gamma-2 (P47869 whole entry): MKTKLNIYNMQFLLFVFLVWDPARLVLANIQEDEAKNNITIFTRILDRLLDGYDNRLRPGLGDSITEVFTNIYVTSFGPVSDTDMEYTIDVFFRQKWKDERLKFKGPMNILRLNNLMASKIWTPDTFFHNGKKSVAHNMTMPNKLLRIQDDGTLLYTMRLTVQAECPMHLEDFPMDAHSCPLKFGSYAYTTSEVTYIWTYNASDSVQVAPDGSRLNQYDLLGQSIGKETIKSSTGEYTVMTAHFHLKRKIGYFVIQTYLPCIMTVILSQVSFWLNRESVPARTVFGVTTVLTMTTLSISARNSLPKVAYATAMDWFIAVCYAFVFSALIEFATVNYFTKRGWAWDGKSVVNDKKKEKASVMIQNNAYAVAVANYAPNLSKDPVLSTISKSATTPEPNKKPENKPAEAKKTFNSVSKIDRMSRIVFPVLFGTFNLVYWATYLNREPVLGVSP

pKi [2]	logD [4]	fraction unbound [5]	Drug uptake (Plasma [6]) [%]	pKi [7]	pKi [8]	pKi [9]	pKi [10]	pKi [11]	remaining at 0.5 h [12] [%]	remaining at 2 h [13] [%]	remaining at 2.5 h [14] [%]	Drug uptake (Plasma [15]) [%]	Drug uptake (Plasma [16]) [%]	Drug uptake (Plasma [17]) [%]	Drug uptake (Rattus norvegicus) [%]	Drug uptake (Brain) [%]	SMILES	pKi (Translocator protein [1])	pKi (Translocator protein [3])
8.36	3.97	–	–	–	–	–	–	–	–	–	–	–	–	–	–	–	CC[C@H](C)N([11CH3])C(=O)c1cc2ccccc2c(-c2ccccc2Cl)n1	–	–
9.03	3.01	0.056	33.2	5.66	< 5.00	< 5.00	< 5.00	< 5.00	95.8	99.8	99	66.8	4.2	2.4	0.39	97.6	CC(=O)N(Cc1ccccc1O[11CH3])c1cnccc1Oc1ccccc1	9.17	8.61

SMILES	pKi [2]	logD [4]	fraction unbound [5]	Drug uptake (Plasma [6]) [%]	pKi [7]	pKi [8]	pKi [9]	pKi [10]	pKi [11]	remaining at 0.5 h [12] [%]	remaining at 2 h [13] [%]	remaining at 2.5 h [14] [%]	Drug uptake (Plasma [15]) [%]	Drug uptake (Plasma [16]) [%]	Drug uptake (Plasma [17]) [%]	Drug uptake (Rattus norvegicus) [%]	Drug uptake (Brain) [%]	pKi (Translocator protein [1])	pKi (Translocator protein [3])
COc1ccc(O[11CH3])c(CN(C(C)=O)c2cc(F)ccc2Oc2ccccc2)c1	9.64	–	–	–	–	–	–	–	–	–	–	–	–	–	–	–	–	10.14	9.62
